Reference: ChEMBL document CHEMBL3046765, “Subnanomolar inhibitor of cytochrome bc1 complex designed by optimizing interaction with conformationally flexible residues” (J Am Chem Soc, 2010)
Active and inactive are the calls of the source. The rule behind the calls is not given here.

Assays:
[1] = target: Cytochrome b (Sus scrofa, UniProt P24964); assay: Inhibition of Sus scrofa (pig) heart cytochrome bc1 complex using succinate and cytochrome c as substrates by spectrophotometric analysis
[2] = organism: Sus scrofa; assay: Competitive inhibition of Sus scrofa (pig) heart cytochrome bc1 complex using ubiquinol as substrate
[3] = target: T1, Succinate dehydrogenase [ubiquinone] iron-sulfur subunit, mitochondrial (Sus scrofa) (UniProt Q007T0); assay: Inhibition of Sus scrofa (pig) heart succinate-cytochrome c reductase (Electron transport protein complex 2/3) using succinate and cytochrome c as substrate at 1 to 5 nM by spectrophotometric analysis
T1 sequence (whole entry): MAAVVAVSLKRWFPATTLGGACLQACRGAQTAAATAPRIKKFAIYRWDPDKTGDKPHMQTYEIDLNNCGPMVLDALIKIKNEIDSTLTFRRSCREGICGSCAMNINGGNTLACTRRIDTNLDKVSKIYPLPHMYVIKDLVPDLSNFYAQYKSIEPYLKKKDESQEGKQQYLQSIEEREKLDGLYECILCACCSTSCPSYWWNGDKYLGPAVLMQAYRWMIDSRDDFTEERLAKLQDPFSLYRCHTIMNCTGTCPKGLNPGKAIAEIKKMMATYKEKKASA
Summary of the method: (§1)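 Progress curves at 0–5 nM inhibitor fitted by nonlinear regression for v0, vs, kobs; kobs versus inhibitor gives k+0, k−0; Ki = k−0/k+0. Cytochrome c 4–48 µM varied at fixed inhibitor for mechanism.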

[4] = organism: Sus scrofa; assay: Non-competitive inhibition of Sus scrofa (pig) heart cytochrome bc1 complex using cytochrome c as substrate
Summary of the method: as §1

[5] = target: Succinate-ubiquinone oxidoreductase (Sus scrofa) (UniProt A5GZW8+D0VWV4); assay: Inhibition of Sus scrofa (pig) heart succinate-ubiquinone reductase using succinate and DCIP as substrate by spectrophotometric analysis by spectrophotometric analysis; format: protein-complex assay
Summary of the method: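 Porcine heart SCR preparation; complex II activity as succinate oxidation by 53 µM DCIP in 100 mM PBS pH 7.4, 0.3 mM EDTA, 20 mM succinate, 23°C, started by enzyme addition. DCIP reduction followed continuously at A600 (ε 21 mM−1cm−1) with varying inhibitor concentrations.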

[6] = target: Cytochrome b (Sus scrofa) (UniProt P24964); assay: Inhibition of Sus scrofa (pig) heart cytochrome bc1 complex using succinate as substrate at 7.5 to 25 nM by spectropfhotometric analysis
Cytochrome b (Sus scrofa), sequence (P24964 whole entry): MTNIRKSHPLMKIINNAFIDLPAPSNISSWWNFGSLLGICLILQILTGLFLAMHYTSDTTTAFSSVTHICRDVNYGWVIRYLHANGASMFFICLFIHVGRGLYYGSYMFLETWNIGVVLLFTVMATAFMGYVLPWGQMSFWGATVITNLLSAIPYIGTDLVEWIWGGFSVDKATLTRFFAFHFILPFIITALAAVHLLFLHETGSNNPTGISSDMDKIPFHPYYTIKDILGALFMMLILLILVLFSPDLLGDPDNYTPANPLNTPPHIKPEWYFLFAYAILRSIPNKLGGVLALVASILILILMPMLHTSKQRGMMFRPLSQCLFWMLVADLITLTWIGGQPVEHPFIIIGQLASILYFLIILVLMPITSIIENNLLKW

[7] = target: Cytochrome b (Sus scrofa) (UniProt P24964); assay: Ratio of pyraclostrobin Ki to compound Ki for Sus scrofa (pig) heart cytochrome bc1 complex
[8] = target: Cytochrome b (Sus scrofa) (UniProt P24964); assay: Ratio of kresoxim-methyl Ki to compound Ki for Sus scrofa (pig) heart cytochrome bc1 complex
[9] = target: Cytochrome b (Sus scrofa) (UniProt P24964); assay: Ratio of azoxystobin Ki to compound Ki for Sus scrofa (pig) heart cytochrome bc1 complex
[10] = target: T1, Succinate dehydrogenase [ubiquinone] iron-sulfur subunit, mitochondrial (Sus scrofa); assay: Inhibition of Sus scrofa (pig) heart succinate-cytochrome c reductase (Electron transport protein complex 2/3) using succinate and cytochrome c as substrate by spectrophotometric analysis
Summary of the method: as §1

Cytochrome b, sequence (P24964 whole entry): as above

Compound	Ki [1]	inhibition [5]	further results
COC(=O)N(OC)c1ccccc1COc1ccn(-c2ccc(Cl)cc2)n1 [PYRACLOSTROBIN]	3.3 nM		
CO/C=C(/C(=O)OC)c1ccccc1COc1cc(-c2cc(Cl)ccc2O)nn1C	0.57 nM	inactive	inhibition [2]: Active; inhibition [3]: Active; inhibition [4]: Active; inhibition [6]: Active; Ratio Ki [7]: 5.8; Ratio Ki [8]: 280; Ratio Ki [9]: 522
CO/C=C(/C(=O)OC)c1ccccc1COc1cc(-c2ccccc2OCc2ccccc2)nn1C	12.7 nM		
CO/C=C(/C(=O)OC)c1ccccc1COc1cc(-c2ccccc2OC)nn1C	29.1 nM		
CO/C=C(/C(=O)OC)c1ccccc1COc1cc(-c2cc(C)ccc2O)nn1C	3.1 nM	inactive	inhibition [10]: Active
CO/C=C(/C(=O)OC)c1ccccc1COc1cc(-c2cc(C)ccc2OC)nn1C	19.9 nM		
CO/C=C(/C(=O)OC)c1ccccc1COc1cc(-c2ccccc2OC(=O)c2ccc(F)cc2)nn1C	97.7 nM		
CO/N=C(/C(=O)OC)c1ccccc1COc1cc(-c2ccccc2O)nn1C	3.8 nM	inactive	inhibition [10]: Active
CO/N=C(/C(=O)OC)c1ccccc1COc1ccccc1C [KRESOXIM-METHYL]	160 nM		
CO/C=C(/C(=O)OC)c1ccccc1COc1cc(-c2ccccc2O)nn1C	1.2 nM	inactive	inhibition [10]: Active
CO/C=C(/C(=O)OC)c1ccccc1Oc1cc(Oc2ccccc2C#N)ncn1 [AZOXYSTROBIN]	298 nM		
